Results taken from publication PMC12848671 (Chemical & Biomedical Imaging, 2025).
Like-named read-outs stand apart in the source and are kept apart here. Ends that are not written are not given here. * marks the point of attachment. 125I = [125I]*

Tests used:
HEK293-hACE2 cells [1] = format: cell-based, human; details: 2 × 10^6 cells/mL, 0.5 mL, γ-counter, mean ± SD, three repetitions
[2] = Chemical stability by analytical HPLC; format: physicochemical; details: 1 mg/mL, 37 °C, 24 h
How it was run: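 For acid stability, test peptide at 1 mg/mL in diluted HCl (pH 2), held at 37 °C for up to 24 h. Purity by analytical HPLC on a C18 column: A = acetonitrile/0.1% TFA, B = water/0.1% TFA, 65-40-0% B over 0-20-20.1 min, 1 mL/min, room temperature.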

HEK293-hACE2 cells [3] = details: 36 h
HEK293-hACE2 cells [4] = details: even at a concentration of 36.27 μM; 36 h
C57BL/6 mice = assay: 125I-based SPECT/CT in vivo distribution, wild-type mice; parameters: species or system mouse; details: WT C57BL/6 mice, i.v., by 6 h P.I.
How it was run: (§1)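 Male mice, 4 months old, n = 5 per strain, anaesthetised with isoflurane (1.5%–2% induction, 1%–1.5% maintenance). Each got 3.28 ± 0.42 MBq of the 125I-labelled test peptide via the lateral tail vein. SPECT (35 keV, MLEM, 28 min) at 1 and 6 h post-injection, followed by CT. Manual 3D ROIs gave uptake (counts/mm3) in heart, lungs, liver and GI tract.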

K18-hACE2 mice = assay: 125I-based SPECT/CT in vivo distribution, K18-hACE2 mice; parameters: species or system mouse
How it was run: as §1

wild-type C57BL/6 mice = assay: 68Ga-DOTA-Omi-X PET/CT, wild-type mice; format: in vivo, mouse; details: 3.7 MBq i.v., PET 2 h P.I.
[5] = Radiochemical stability in 10% FBS; format: in vitro ADME; details: radio-TLC, mean ± SD
[6] = Radiochemical stability in 0.01 M PBS; format: physicochemical; details: radio-TLC, mean ± SD

## TVCGPKKSTNLVKNK [Omi-B]
HEK293-hACE2 cells [1]
  radioactive uptake rate in HEK293-hACE2 cells (ACE2-binding rate): 15.04% ± 2.98%

## CC(C)C[C@H](NC(=O)[C@H](CC(C)C)NC(=O)[C@H](CCC(=O)O)NC(=O)[C@H](Cc1ccccc1)NC(=O)[C@H](CO)NC(=O)[C@H](CC(C)C)NC(=O)[C@@H](NC(=O)[C@@H](NC(=O)[C@@H](NC(=O)[C@H](CCCNC(=N)N)NC(=O)[C@H](Cc1ccc(O)cc1)NC(=O)[C@@H]1CCCN1C(=O)[C@H](CCC(N)=O)NC(=O)[C@@H](N)Cc1c[nH]cn1)C(C)C)C(C)C)C(C)C)C(=O)N[C@@H](Cc1c[nH]cn1)C(=O)O [Omi-X]
[2]; diluted HCl (pH = 2), analytical HPLC C18
  chemical stability of the peptide sequence: chemically stable
[2]; weakly acidic environment: diluted HCl (pH = 2), analytical HPLC
  chemical stability of the peptide sequence: > 95%
HEK293-hACE2 cells [3]; 54.410 μM (100 μg/mL)
  cell-division rate (CFDA SE): slightly inhibited
HEK293-hACE2 cells [3]; low-dose 0.544 μM (1 μg/mL)
  cell-division rate (CFDA SE): no significant difference
HEK293-hACE2 cells [3]; medium-dose 5.441 μM (10 μg/mL)
  cell-division rate (CFDA SE): no significant difference
HEK293-hACE2 cells [4]
  effect on cell cycle distribution: no significant effect

## ^125I-Omi-X: 125I-labeled Omi-X for SPECT imaging (HQPY(125I)RVVVLSFELLH)
C57BL/6 mice
  uptake in RAAS-related organs: greatly reduced
K18-hACE2 mice; i.v. tail vein, SPECT/CT 1 h P.I.
  clearance from circulation: rapidly cleared from circulation
K18-hACE2 mice; i.v., SPECT/CT
  excretion of unbound tracer: primarily excreted through the urinary system
K18-hACE2 mice; i.v., SPECT/CT 1 h P.I.
  organ accumulation: notably accumulated in the organs highly expressing ACE2, including the lung, heart, liver, and spleen

## CC(C)C[C@H](NC(=O)[C@H](CC(C)C)NC(=O)[C@H](CCC(=O)O)NC(=O)[C@H](Cc1ccccc1)NC(=O)[C@H](CO)NC(=O)[C@H](CC(C)C)NC(=O)[C@@H](NC(=O)[C@@H](NC(=O)[C@@H](NC(=O)[C@H](CCCNC(=N)N)NC(=O)[C@H](Cc1ccc(O)cc1)NC(=O)[C@@H]1CCCN1C(=O)[C@H](CCC(N)=O)NC(=O)[C@H](Cc1c[nH]cn1)NC(=O)CN1CCN(CC(=O)O)CCN(CC(=O)O)CCN(CC(=O)O)CC1)C(C)C)C(C)C)C(C)C)C(=O)N[C@@H](Cc1c[nH]cn1)C(=O)O [^68Ga-DOTA-Omi-X, metal not drawn]
wild-type C57BL/6 mice
  ACE2-specific targeting: did not appear to show significant ACE2-specific targeting
[5]
  radiochemical stability (4 h) in 10% FBS: 94.10 ± 1.55%
[6]
  radiochemical stability (4 h) in 0.01 M PBS: 96.10 ± 0.75%
